Data taken from ChEMBL document CHEMBL4308922, “Design and Evaluation of Heterobivalent PAR1-PAR2 Ligands as Antagonists of Calcium Mobilization” (ACS Med Chem Lett, 2019).
pIC50: −log10 of the molar value. Active and inactive are the calls of the source. No cut-off for these calls is given here.

Experiments:
[1] = molecular target: Proteinase-activated receptor 2 (Homo sapiens) (UniProt P55085); test: (§1) Antagonist activity at PAR2 in human EAhy926 cells assessed as inhibition of SLIGKV-NH2-induced intracellular calcium mobilization preincubated for 15 mins followed by SLIGKV-NH2 addition by Fluo-4-AM dye based fluorescence assay; assay type: functional, cell-based
Procedure, shortened: (§2)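 Confluent adherent cells (~48 h growth in 96-well plates) loaded with Fluo-4/AM calcium dye; antagonist added before PAR2 agonist SLIGKV-NH2 at 5 μM. IC50 from four-variable nonlinear regression of concentration–response data, N = 3 on one plate, SEM error bars.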

[2] = molecular target: T1, Proteinase-activated receptor 1 (Homo sapiens) (UniProt P25116); test: (§3) Antagonist activity at PAR1 in human EAhy926 cells assessed as inhibition of TFLLRN-NH2-induced intracellular calcium mobilization preincubated for 15 mins followed by TFLLRN-NH2 addition by Fluo-4-AM dye based fluorescence assay; assay type: functional, cell-based
T1 sequence (whole entry): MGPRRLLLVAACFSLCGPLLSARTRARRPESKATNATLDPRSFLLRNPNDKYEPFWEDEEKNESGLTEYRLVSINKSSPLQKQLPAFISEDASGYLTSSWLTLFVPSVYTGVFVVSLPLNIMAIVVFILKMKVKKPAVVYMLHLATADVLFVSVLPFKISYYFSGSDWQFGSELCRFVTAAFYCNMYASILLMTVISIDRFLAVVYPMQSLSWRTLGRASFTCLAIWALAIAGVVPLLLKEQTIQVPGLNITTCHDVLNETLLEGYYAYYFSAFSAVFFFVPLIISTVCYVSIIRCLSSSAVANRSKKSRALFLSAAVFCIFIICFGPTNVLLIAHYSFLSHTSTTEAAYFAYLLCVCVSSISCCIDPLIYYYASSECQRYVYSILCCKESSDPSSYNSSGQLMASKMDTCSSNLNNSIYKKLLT
Procedure, shortened: (§4)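 Adherent cells grown in 96-well plates to confluence (~48 h), loaded with Fluo-4/AM; antagonist added, then PAR1 agonist TFLLRN-NH2 at 5 μM. Concentration–response curves from N = 3 on a single plate, fitted by four-variable nonlinear regression to give IC50; errors as SEM.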

[3] = species on record: Homo sapiens; test: (§5) Antagonist activity at PAR1/PAR2 in human EAhy926 cells assessed as inhibition of SFLLRN-NH2-induced intracellular calcium mobilization preincubated for 15 mins followed by SFLLRN-NH2 addition by Fluo-4-AM dye based fluorescence assay; assay type: cell-based
Procedure, shortened: (§6)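 Cells cultured to confluence over ~48 h in 96-well plates, Fluo-4/AM loaded; antagonist added, then PAR1/2 agonist SFLLRN-NH2 at 3.16 μM. Curves from triplicate wells on a single plate fitted by four-variable nonlinear regression for IC50; SEM reported.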

[4] = molecular target: T2, Proteinase-activated receptor 2 (Homo sapiens, UniProt P55085); test: as §1; assay type: functional, cell-based; procedure, shortened: as §2
T2 sequence (P55085 whole entry): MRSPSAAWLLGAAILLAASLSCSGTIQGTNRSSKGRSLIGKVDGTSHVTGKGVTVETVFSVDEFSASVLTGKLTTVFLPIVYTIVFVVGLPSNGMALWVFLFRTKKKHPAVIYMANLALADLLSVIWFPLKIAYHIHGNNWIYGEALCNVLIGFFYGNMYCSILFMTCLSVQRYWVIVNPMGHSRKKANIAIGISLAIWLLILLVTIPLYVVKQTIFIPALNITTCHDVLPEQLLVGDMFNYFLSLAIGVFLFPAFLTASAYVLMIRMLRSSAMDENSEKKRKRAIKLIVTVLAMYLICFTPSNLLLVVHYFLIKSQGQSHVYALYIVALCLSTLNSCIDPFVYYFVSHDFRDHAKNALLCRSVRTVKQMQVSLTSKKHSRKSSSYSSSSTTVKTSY

[5] = molecular target: T3, Proteinase-activated receptor 1 (Homo sapiens, UniProt P25116); test: as §3; assay type: functional, cell-based; procedure, shortened: as §4
T3 sequence (P25116 whole entry): T1 sequence (whole entry)

[6] = as §5; assay type: cell-based; conditions: EA.hy 926; procedure, shortened: as §6
[7] = molecular target: T2, Proteinase-activated receptor 2; test: (§7) Antagonist activity at PAR2 in human MDA-MB-231 cells assessed as inhibition of SLIGKV-NH2-induced intracellular calcium mobilization preincubated for 15 mins followed by SLIGKV-NH2 addition by Fluo-4-AM dye based fluorescence assay; assay type: functional, cell-based; procedure, shortened: as §2
[8] = molecular target: T2, Proteinase-activated receptor 2; test: (§8) Antagonist activity at PAR2 in human EAhy926 cells assessed as inhibition of trypsin-induced intracellular calcium mobilization preincubated for 15 mins followed by trypsin addition by Fluo-4-AM dye based fluorescence assay; assay type: functional, cell-based
Procedure, shortened: (§9)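 Fluo-4/AM-loaded confluent cells; antagonist added before 5 nM trypsin as PAR2-activating protease; calcium mobilization concentration–response fitted for IC50.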

[9] = molecular target: T3, Proteinase-activated receptor 1; test: (§10) Antagonist activity at PAR1 in human MDA-MB-231 cells assessed as inhibition of TFLLRN-NH2-induced intracellular calcium mobilization preincubated for 15 mins followed by TFLLRN-NH2 addition by Fluo-4-AM dye based fluorescence assay; assay type: functional, cell-based; procedure, shortened: as §4
[10] = molecular target: T1, Proteinase-activated receptor 1 (Homo sapiens); test: (§11) Antagonist activity at PAR1 in human EAhy926 cells assessed as inhibition of thrombin-induced intracellular calcium mobilization preincubated for 15 mins followed by thrombin addition by Fluo-4-AM dye based fluorescence assay; assay type: functional, cell-based
Procedure, shortened: (§12)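 Fluo-4/AM-loaded confluent EA.hy926 monolayers; antagonist added before 1 nM thrombin as activating protease; calcium mobilization curves fitted for IC50.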

[11] = molecular target: Proteinase-activated receptor 2 (Homo sapiens) (UniProt P55085); test: as §7; assay type: functional, cell-based; procedure, shortened: as §2
[12] = molecular target: T1, Proteinase-activated receptor 1 (Homo sapiens); test: as §10; assay type: functional, cell-based; procedure, shortened: as §4
[13] = system: MDA-MB-231; test: (§13) Antagonist activity at PAR1/PAR2 in human MDA-MB-231 cells assessed as inhibition of SFLLRN-NH2-induced intracellular calcium mobilization preincubated for 15 mins followed by SFLLRN-NH2 addition by Fluo-4-AM dye based fluorescence assay; assay type: cell-based; procedure, shortened: as §6
[14] = Half life in mouse plasma at 10 uM by LC-MS/MS analysis; assay type: ADME, cell-free
[15] = as §13; assay type: cell-based; procedure, shortened: as §6
[16] = molecular target: T3, Proteinase-activated receptor 1; test: as §11; assay type: functional, cell-based; procedure, shortened: as §12
[17] = molecular target: Proteinase-activated receptor 2 (Homo sapiens) (UniProt P55085); test: as §8; assay type: functional, cell-based; procedure, shortened: as §9

| inhibition [1] | pIC50 [4] | pIC50 [5] | pIC50 [6] | Compound | inhibition [3] | further results |
| --- | --- | --- | --- | --- | --- | --- |
| Active |  |  |  | CC1(C)CN(C(=O)[C@H]2CC[C@H](C(=O)NCCOCCOCCOCCOCCOCCOCCOCCOCCOCCOCCn3cc(CCC(=O)NCC[C@H](NC(=O)[C@H](Cc4ccc(F)c(F)c4)NC(=O)Nc4ccc5c(CN6CCCC6)nn(Cc6c(Cl)cccc6Cl)c5c4)C(=O)NCc4ccccc4)nn3)CC2)CCN1C(=O)c1cn2nc(-c3ccc(F)cc3)cc(-c3ccc(F)cc3)c2n1 | Active | inhibition [2]: Active |
|  | < 4.30 | 6.89 | 5.52 | CC(C)c1cc(-c2ccc(F)cc2)nn2cc(C(=O)N3CCN(C(=O)CCC(=O)NCCOCCOCCOCCOCCOCCOCCOCCOCCn4cc(CCC(=O)NCC[C@H](NC(=O)[C@H](Cc5ccc(F)c(F)c5)NC(=O)Nc5ccc6c(CN7CCCC7)nn(Cc7c(Cl)cccc7Cl)c6c5)C(=O)NCc5ccccc5)nn4)CC3(C)C)nc12 |  |  |
|  | 7.00 |  |  | CC(C)c1cc(-c2ccc(F)cc2)nn2cc(C(=O)N3CCN(C(=O)CCC(=O)O)CC3(C)C)nc12 |  | pIC50 [7]: 6.32; pIC50 [8]: 8.70 |
|  | < 4.30 | 7.52 | 5.52 | CC(C)c1cc(-c2ccc(F)cc2)nn2cc(C(=O)N3CCN(C(=O)CCC(=O)NCCOCCOCCOCCOCCOCCOCCn4cc(CCC(=O)NCC[C@H](NC(=O)[C@H](Cc5ccc(F)c(F)c5)NC(=O)Nc5ccc6c(CN7CCCC7)nn(Cc7c(Cl)cccc7Cl)c6c5)C(=O)NCc5ccccc5)nn4)CC3(C)C)nc12 |  |  |
|  |  | 7.01 | 7.13 | NCCOCCOCCOCCOCCOCCOCCOCCOCCn1cc(CCC(=O)NCC[C@H](NC(=O)[C@H](Cc2ccc(F)c(F)c2)NC(=O)Nc2ccc3c(CN4CCCC4)nn(Cc4c(Cl)cccc4Cl)c3c2)C(=O)NCc2ccccc2)nn1 |  | pIC50 [9]: 8.00; inhibition [10]: Active |
| inactive |  |  |  | CC(C)c1cc(-c2ccc(F)cc2)nn2cc(C(=O)N3CCN(C(=O)CCC(=O)NCCCCC(=O)NCCOCCOCCOCCOCCOCCOCCOCCOCCOCCOCCOCCOCCOCCOCCOCCOCCOCCOCCOCCOCCOCCOCCOCCn4cc(CCC(=O)NCC[C@H](NC(=O)[C@H](Cc5ccc(F)c(F)c5)NC(=O)Nc5ccc6c(CN7CCCC7)nn(Cc7c(Cl)cccc7Cl)c6c5)C(=O)NCc5ccccc5)nn4)CC3(C)C)nc12 | inactive | inhibition [11]: inactive; inhibition [2]: inactive; inhibition [12]: inactive; inhibition [13]: inactive |
| inactive |  |  |  | CC(C)c1cc(-c2ccc(F)cc2)nn2cc(C(=O)N3CCN(C(=O)CCC(=O)NCCCCCC(=O)NCCOCCOCCOCCOCCOCCOCCOCCOCCOCCOCCOCCOCCOCCOCCOCCOCCOCCOCCOCCOCCOCCOCCOCCN=[N+]=[N-])CC3(C)C)nc12 |  | inhibition [11]: inactive |
| Active |  |  |  | CC1(C)CN(C(=O)[C@H]2CC[C@H](C(=O)O)CC2)CCN1C(=O)c1cn2nc(-c3ccc(F)cc3)cc(-c3ccc(F)cc3)c2n1 |  | inhibition [11]: Active |
| Active |  |  |  | CC1(C)CN(C(=O)[C@H]2CC[C@H](C(=O)NCCOCCOCCOCCOCCOCCOCCOCCOCCn3cc(CCC(=O)NCC[C@H](NC(=O)[C@H](Cc4ccc(F)c(F)c4)NC(=O)Nc4ccc5c(CN6CCCC6)nn(Cc6c(Cl)cccc6Cl)c5c4)C(=O)NCc4ccccc4)nn3)CC2)CCN1C(=O)c1cn2nc(-c3ccc(F)cc3)cc(-c3ccc(F)cc3)c2n1 | Active | inhibition [2]: Active |
|  | 5.48 | 6.74 | 6.82 | CC(C)c1cc(-c2ccc(F)cc2)nn2cc(C(=O)N3CCN(C(=O)CCC(=O)NCCOCCOCCOCCOCCOCCOCCOCCOCCOCCOCCOCCOCCOCCOCCOCCOCCOCCOCCOCCOCCOCCOCCOCCn4cc(CCC(=O)NCC[C@H](NC(=O)[C@H](Cc5ccc(F)c(F)c5)NC(=O)Nc5ccc6c(CN7CCCC7)nn(Cc7c(Cl)cccc7Cl)c6c5)C(=O)NCc5ccccc5)nn4)CC3(C)C)nc12 |  | pIC50 [7]: 5.46; pIC50 [9]: 6.85; half-life at 10 µM [14]: 5.6 h; pIC50 [15]: 5.48; pIC50 [16]: 6.44; inhibition [17]: inactive |
|  |  |  |  | NCC[C@H](NC(=O)[C@H](Cc1ccc(F)c(F)c1)NC(=O)Nc1ccc2c(CN3CCCC3)nn(Cc3c(Cl)cccc3Cl)c2c1)C(=O)NCc1ccccc1 [RWJ-58259] |  | pIC50 [9]: 8.30 |
|  | 5.15 |  |  | COCc1cn(CCOCCOCCOCCOCCOCCOCCOCCOCCOCCOCCNC(=O)CCC(=O)N2CCN(C(=O)c3cn4nc(-c5ccc(F)cc5)cc(C(C)C)c4n3)C(C)(C)C2)nn1 | inactive | pIC50 [7]: 6.07; inhibition [17]: inactive |
| Active |  |  |  | CC1(C)CN(C(=O)[C@H]2CC[C@H](C(=O)NCCOCCOCCOCCOCCOCCOCCn3cc(CCC(=O)NCC[C@H](NC(=O)[C@H](Cc4ccc(F)c(F)c4)NC(=O)Nc4ccc5c(CN6CCCC6)nn(Cc6c(Cl)cccc6Cl)c5c4)C(=O)NCc4ccccc4)nn3)CC2)CCN1C(=O)c1cn2nc(-c3ccc(F)cc3)cc(-c3ccc(F)cc3)c2n1 | Active | inhibition [2]: Active |
|  | < 4.30 | 7.40 | < 4.30 | CC(C)c1cc(-c2ccc(F)cc2)nn2cc(C(=O)N3CCN(C(=O)CCC(=O)NCCOCCOCCOCCOCCOCCOCCOCCOCCOCCOCCn4cc(CCC(=O)NCC[C@H](NC(=O)[C@H](Cc5ccc(F)c(F)c5)NC(=O)Nc5ccc6c(CN7CCCC7)nn(Cc7c(Cl)cccc7Cl)c6c5)C(=O)NCc5ccccc5)nn4)CC3(C)C)nc12 |  |  |
